According to ChEMBL document CHEMBL1152204, “Novel potent and highly selective human A(3) adenosine receptor antagonists belonging to the 4-amido-2-arylpyrazolo[3,4-c]quinoline series: molecular docking analysis and pharmacological studies” (Bioorg Med Chem, 2009):

Columns and labels:
Adenosine receptor A2a [1] = molecular target: T1, Adenosine receptor A2a (Homo sapiens, UniProt P29274); assay: Displacement of [3H]ZM241385 from human adenosine A2A receptor expressed in CHO cells at 1 uM by scintillation counting; assay type: cell-based
T1 sequence (P29274 whole entry): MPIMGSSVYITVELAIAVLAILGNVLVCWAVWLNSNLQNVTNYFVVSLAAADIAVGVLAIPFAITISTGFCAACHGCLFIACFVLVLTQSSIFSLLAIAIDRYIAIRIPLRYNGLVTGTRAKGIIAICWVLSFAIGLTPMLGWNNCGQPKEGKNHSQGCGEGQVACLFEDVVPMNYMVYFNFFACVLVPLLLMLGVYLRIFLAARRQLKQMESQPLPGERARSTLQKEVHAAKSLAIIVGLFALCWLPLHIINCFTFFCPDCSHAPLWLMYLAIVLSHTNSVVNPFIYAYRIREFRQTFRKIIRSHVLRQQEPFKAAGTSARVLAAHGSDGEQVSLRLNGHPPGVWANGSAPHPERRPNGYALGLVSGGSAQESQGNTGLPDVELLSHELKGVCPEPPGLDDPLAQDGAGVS
Procedure, shortened: (§1)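 hA2A-CHO membranes (50 µg protein) with 1 nM [³H]ZM241385 in 50 mM Tris-HCl, 10 mM MgCl2, pH 7.4; 60 min at 4 °C; nonspecific binding with 1 µM ZM241385. GF/B filtration. Ki from six to eight concentrations via Cheng–Prusoff; or % inhibition at 1 µM.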

[2] = molecular target: T2, Adenosine receptor A2b (Homo sapiens) (UniProt P29275); assay: Antagonist activity at human adenosine A2B receptor expressed in CHO cells assessed as inhibition of NECA-induced cAMP accumulation at 1 uM; assay type: functional, cell-based
T2 sequence (whole entry): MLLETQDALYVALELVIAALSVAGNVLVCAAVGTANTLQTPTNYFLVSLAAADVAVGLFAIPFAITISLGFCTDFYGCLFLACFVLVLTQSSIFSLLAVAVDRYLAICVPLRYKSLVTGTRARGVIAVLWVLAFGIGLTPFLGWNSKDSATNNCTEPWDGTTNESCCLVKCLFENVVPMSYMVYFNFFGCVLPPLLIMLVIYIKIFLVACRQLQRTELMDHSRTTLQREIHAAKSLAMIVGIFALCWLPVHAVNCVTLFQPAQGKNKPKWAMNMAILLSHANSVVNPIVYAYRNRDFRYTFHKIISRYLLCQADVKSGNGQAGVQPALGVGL
Procedure, shortened: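 Whole hA2B-CHO cells (1 × 10⁶/assay) in buffered saline, pH 7.4, with 2 IU/ml adenosine deaminase and Ro 20-1724; preincubated 10 min at 37 °C. Stimulated with 200 nM NECA; compound at 1 µM. Stopped with cold 6% TCA, ether-extracted; cAMP by [³H]cAMP competition protein binding; % inhibition reported.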

[3] = molecular target: T3, Adenosine receptor A1 (Homo sapiens) (UniProt P30542); assay: Displacement of [3H]DPCPX from human adenosine A1 receptor expressed in CHO cells at 1 uM by scintillation counting; assay type: cell-based
T3 sequence (whole entry): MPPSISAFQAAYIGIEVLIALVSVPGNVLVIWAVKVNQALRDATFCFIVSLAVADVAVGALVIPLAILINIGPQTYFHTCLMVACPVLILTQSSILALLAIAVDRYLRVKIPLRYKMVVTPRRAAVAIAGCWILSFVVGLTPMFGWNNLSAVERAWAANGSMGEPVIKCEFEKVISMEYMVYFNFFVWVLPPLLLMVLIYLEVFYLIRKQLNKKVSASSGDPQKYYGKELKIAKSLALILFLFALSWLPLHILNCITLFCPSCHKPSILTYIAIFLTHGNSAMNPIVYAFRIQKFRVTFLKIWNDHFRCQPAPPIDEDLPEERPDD
Procedure, shortened: (§2)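 hA1-CHO membranes (50 µg protein) with 1 nM [³H]DPCPX in 50 mM Tris-HCl pH 7.4, 120 min at 25 °C; nonspecific binding with 10 µM CHA. GF/B filtration. Ki from six to eight concentrations via Cheng–Prusoff (four duplicate assays); or % inhibition at 1 µM.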

Adenosine receptor A3 [4] = molecular target: T4, Adenosine receptor A3 (Homo sapiens, UniProt P0DMS8); assay: (§3) Displacement of [125I]AB-MECA from human adenosine A3 receptor expressed in CHO cells by scintillation counting; assay type: cell-based
T4 sequence (P0DMS8 whole entry): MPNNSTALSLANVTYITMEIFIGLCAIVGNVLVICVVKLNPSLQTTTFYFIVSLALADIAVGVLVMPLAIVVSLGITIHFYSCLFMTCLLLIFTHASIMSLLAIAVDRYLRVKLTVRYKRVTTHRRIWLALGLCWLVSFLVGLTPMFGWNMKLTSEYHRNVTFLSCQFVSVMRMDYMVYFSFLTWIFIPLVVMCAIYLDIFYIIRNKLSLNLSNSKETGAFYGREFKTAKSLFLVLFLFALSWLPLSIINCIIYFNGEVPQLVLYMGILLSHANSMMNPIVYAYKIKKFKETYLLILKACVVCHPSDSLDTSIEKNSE
Procedure, shortened: (§4)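 hA3-CHO membranes (50 µg protein) with 0.5 nM [125I]AB-MECA in 50 mM Tris-HCl, 10 mM MgCl2, 1 mM EDTA, pH 7.4; six to eight ligand concentrations; 120 min at 4 °C. Nonspecific binding: 1 µM AB-MECA. GF/B filtration. Ki by Cheng–Prusoff, means of four assays in duplicate.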

Adenosine receptor A3 [5] = molecular target: T4, Adenosine receptor A3; assay: Antagonist activity at human adenosine A3 receptor expressed in CHO cells assessed as inhibition of CI-IB-MECA-mediated inhibition of cAMP accumulation by competition protein binding assay; assay type: functional, cell-based
Procedure, shortened: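 hA3-CHO cells (1 × 10⁶/assay) preincubated 10 min at 37 °C in buffered saline pH 7.4 with adenosine deaminase (2 IU/ml) and Ro 20-1724. cAMP inhibited by 100 nM Cl-IB-MECA; antagonist 1 nM–1 µM. TCA stop, ether extraction, cAMP by [³H]cAMP/adrenal binding-protein competition. IC50 as mean of four experiments.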

[6] = molecular target: T5, Adenosine receptor A3 (Rattus norvegicus) (UniProt P28647); assay: Displacement of [125I]AB-MECA from rat adenosine A3 receptor expressed in HEK293 cells at 1 uM by scintillation counting; assay type: cell-based
T5 sequence (whole entry): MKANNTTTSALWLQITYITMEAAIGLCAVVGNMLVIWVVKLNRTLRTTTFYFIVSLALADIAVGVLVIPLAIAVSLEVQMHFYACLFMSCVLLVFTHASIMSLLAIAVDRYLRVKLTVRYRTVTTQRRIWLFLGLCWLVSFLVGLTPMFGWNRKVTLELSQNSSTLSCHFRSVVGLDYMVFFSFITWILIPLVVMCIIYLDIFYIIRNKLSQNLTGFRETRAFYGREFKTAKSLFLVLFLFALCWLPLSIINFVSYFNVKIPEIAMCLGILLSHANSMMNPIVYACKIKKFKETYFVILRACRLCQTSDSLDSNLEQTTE
Procedure, shortened: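 rA3-HEK293 membranes (10 µg protein) with 0.5 nM [125I]AB-MECA in Tris-HCl/MgCl2/EDTA buffer pH 7.4; 120 min at 25 °C; GF/B filtration and scintillation counting; percent inhibition at 1 µM test compound.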

[7] = molecular target: T6, Adenosine receptor A3 (Homo sapiens) (UniProt P0DMS8); assay: as §3; assay type: cell-based; parameters: concentration or dose not given beside the values; settings: concentration not given here; procedure, shortened: as §4
T6 sequence (whole entry): T4 sequence (P0DMS8 whole entry)

Adenosine receptor A1 = molecular target: T7, Adenosine receptor A1 (Homo sapiens, UniProt P30542); assay: Displacement of [3H]DPCPX from human adenosine A1 receptor expressed in CHO cells by scintillation counting; assay type: cell-based; procedure, shortened: as §2
T7 sequence (P30542 whole entry): T3 sequence (whole entry)

Adenosine receptor A2a [8] = molecular target: T1, Adenosine receptor A2a; assay: Displacement of [3H]ZM241385 from human adenosine A2A receptor expressed in CHO cells by scintillation counting; assay type: cell-based; procedure, shortened: as §1

Structure (SMILES)	inhibition (Adenosine receptor A2a [1]) [%]	inhibition [2] [%]	inhibition [3] [%]	Ki (Adenosine receptor A3 [4]) [nM]	IC50 (Adenosine receptor A3 [5]) [nM]	inhibition [6] [%]	inhibition [7] [%]	Ki (Adenosine receptor A1) [nM]	Ki (Adenosine receptor A2a [8]) [nM]
O=c1[nH]c2ccccc2c2cn(-c3cccc(C(F)(F)F)c3)nc12	5	3	2				4		
O=C(Nc1nc2ccccc2c2cn(-c3ccccc3)nc12)c1cnccn1	6	2	6	65					
O=C(c1ccc(C(F)(F)F)cc1)N(C(=O)c1ccc(C(F)(F)F)cc1)c1nc2ccccc2c2cn(-c3ccccc3)nc12	1	1	17				29		
O=C(c1ccccc1)N(C(=O)c1ccccc1)c1nc2ccccc2c2cn(-c3ccccc3)nc12	0		0						
O=C(Nc1nc2ccccc2c2cn(-c3ccccc3)nc12)c1cccc(C(F)(F)F)c1	1	2	23	60					
O=C(Nc1nc2ccccc2c2cn(-c3ccccc3)nc12)c1ccc(C(F)(F)F)cc1	3	4	10	415					
O=C(c1cccc(C(F)(F)F)c1)N(C(=O)c1cccc(C(F)(F)F)c1)c1nc2ccccc2c2cn(-c3ccccc3)nc12	3	6	4				24		
Cc1cccc(-n2cc3c(n2)c(NC(=O)c2ccccc2)nc2ccccc23)c1									2860
O=C(Nc1nc2ccccc2c2cn(-c3ccccc3)nc12)c1ncccn1	2	1	6	945					
Nc1nc2ccccc2c2cn(-c3cccc(C(F)(F)F)c3)nc12	7	4	6				30		
O=C(Nc1nc2ccccc2c2cn(-c3ccccc3)nc12)c1ccncn1	6	3	9	210					
O=C(Nc1nc2ccccc2c2cn(-c3ccccc3)nc12)c1cscn1	1	2	12	60					
O=c1[nH]c2ccccc2c2cn(-c3ccc(C(F)(F)F)cc3)nc12	10	5	6	480					
O=C(Nc1nc2ccccc2c2cn(-c3ccccc3)nc12)c1cccs1	1	6	45	50					
O=C(Nc1nc2ccccc2c2cn(-c3ccc(C(F)(F)F)cc3)nc12)c1ccccc1	1	3	10	140					
Cc1ccc(-n2cc3c(n2)c(NC(=O)c2ccccc2)nc2ccccc23)cc1	26								
O=C(Nc1nc2ccccc2c2cn(-c3cccc(C(F)(F)F)c3)nc12)c1ccccc1	1	3	13	52					
Nc1nc2ccccc2c2cn(-c3ccc(C(F)(F)F)cc3)nc12	1	11	1				11		

More lines, now with the values ahead:

inhibition (Adenosine receptor A2a [1]) [%]	inhibition [2] [%]	inhibition [3] [%]	Ki (Adenosine receptor A3 [4]) [nM]	IC50 (Adenosine receptor A3 [5]) [nM]	inhibition [6] [%]	inhibition [7] [%]	Ki (Adenosine receptor A1) [nM]	Ki (Adenosine receptor A2a [8]) [nM]	Structure (SMILES)
2	5	9	50						O=C(Nc1nc2ccccc2c2cn(-c3ccccc3)nc12)c1ccoc1
1	2	17	11.5	83	11				O=C(Nc1nc2ccccc2c2cn(-c3ccc(Cl)cc3)nc12)c1ccco1
2	2	1	40						O=C(Nc1nc2ccccc2c2cn(-c3ccccc3)nc12)c1ccsc1
10	5		7.5	49	30		500		Cc1ccc(C(=O)Nc2nc3ccccc3c3cn(-c4ccccc4)nc23)o1
1	1	26	10.5	76	27				O=C(Nc1nc2ccccc2c2cn(-c3ccccc3)nc12)c1cccnc1
9	15	3	15.5	107	23				O=C(Nc1nc2ccccc2c2cn(-c3ccccc3)nc12)c1ccccn1
1	35	20	6.3	26	5				Cc1cccc(C(=O)Nc2nc3ccccc3c3cn(-c4ccccc4)nc23)c1
2	3	4	24.7	145	21				O=C(Nc1nc2ccccc2c2cn(-c3ccc(Cl)cc3)nc12)c1ccncc1
1	1	8	5	41	26				O=C(Nc1nc2ccccc2c2cn(-c3ccccc3)nc12)c1ccncc1
20	3	34	3.4	21	29				O=C(Nc1nc2ccccc2c2cn(-c3ccccc3)nc12)c1ccco1
0		0	2						O=C(Nc1nc2ccccc2c2cn(-c3ccccc3)nc12)c1ccccc1
1	38	6	11.5	54	7				Cc1ccc(C(=O)Nc2nc3ccccc3c3cn(-c4ccccc4)nc23)cc1
